Experimental data: PMC10788905 (Journal of Medicinal Chemistry, 2023)
Structures can show the parent of a compound that is named as a salt.

Key:
[1] = Liver microsomal stability, mouse and human, UDPGA; assay type: in vitro ADME; details: for m,h-LM % at 120 min / m,h-LM t1/2: mouse and human liver microsomes; for m,h-LM % at 120 min: UDPGA, compound remaining at 120 min; for half-life at 4.6 μM: mouse and human, liver microsomes with alamethicin, pH 7.5; for m,h-LM t1/2: UDPGA cofactor
Method in brief: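 Phase II: compound from a 10 mM DMSO stock (4.6 μM final) was preincubated 15 min at 37 °C with mouse or human liver microsomes plus alamethicin in 0.1 M Tris-HCl pH 7.5, 10% DMSO. UDPGA, D-saccharic acid lactone and MgCl₂ were added and incubated 2 h at 37 °C. Samples at 0–120 min were quenched in cold MeCN with internal standard. No-cofactor matrix controls were run. Mean of ≥2 experiments, duplicates.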

[2] = test system: melanoma A375 cells expressing GFP-LC3; assay: GFP-LC3 reporter autophagy assay; assay type: cell-based, human; details: 24 h treatment; for GFP-LC3-positive autophagosomes (fluorescent dots per cell): different concentrations
Method in brief: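 A375 melanoma cells were stably transfected with EGFP-LC3B and G418-selected; the clone used was validated with 10 μM chloroquine. Cells on glass-bottom plates were exposed to varied compound concentrations for 24 h, fixed in 4% PFA and Hoechst 33342-stained. GFP-LC3 perinuclear dots per cell were counted by fluorescence microscopy, ten fields per dose, four independent replicates.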

A375 xenografts = assay: A375 subcutaneous xenograft model; assay type: in vivo, female NMRI-Foxn1nu mice
BT-474 cells = assay: Apoptosis in BT-474; assay type: cell-based, human; details: BT-474, different concentrations, 24 h
Method in brief: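 Poly-caspase activity detected with a live-cell red/green caspase apoptosis detection kit. Cleaved PARP measured by immunoblot in TBS-T with 5% BSA: primary antibody 1:2000, GAPDH loading control 1:100000, HRP-conjugated secondaries 1:10000.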

Tolerability studies = assay type: in vivo, female CD1 mice; details: for reduction in body weight: after 8 days
Method in brief: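 Female CD1 mice (8–9 weeks, 4-day acclimation), 3 per group, received ip compound in saline; controls got saline ip daily. Regimens: 138 μmol/kg daily or every other day; 69 μmol/kg daily or 3 days on/2 off, over an 8-day period. Behavior, body weight, food and water intake were recorded daily. Weight on the pre-treatment day was set to 100%.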

[3] = test system: human ether-a-go-go-related gene (hERG) potassium channel; details: cited from earlier work
xenograft models = details: doses lower than 50 mg/kg (ip daily); cited from earlier work
breast cancer BT-474 = details: after 72 h treatment; cited from earlier work
several tumor cell lines = details: cited from earlier work
[4] = 30 mg/kg ip, 3/5 d schedule, day 15

With COc1cc(F)ccc1C1(NCc2cccc(CC3CCN(C)CC3)c2)CCCC1 [Compound 5, 1-(4-Fluoro-2-methoxy-phenyl)-N-[[3-[(1-methyl-4-piperidyl)methyl]phenyl]methyl]cyclopentanamine Dihydrochloride] the “m,h-LM % at 120 min” value [1] was over 95% and the half-life at 4.6 μM [1] was over 2 h.
In the case of CN1CCC(Cc2cccc(CNC3(c4ccc(F)c(F)c4)CCCC3)c2)CC1 [Compound 7, 1-(3,4-Difluorophenyl)-N-[[3-[(1-methyl-4-piperidyl)methyl]phenyl]methyl]cyclopentanamine;dihydrochloride], the “m,h-LM % at 120 min” value [1] is reported as over 95% and the half-life at 4.6 μM [1] is reported as over 2 h.
For CN1CCC(Cc2cccc(CNC3(c4ccc(F)c(O)c4)CCCC3)c2)CC1 [Compound 10, 2-Fluoro-5-[1-[[3-[(1-methyl-4-piperidyl)methyl]phenyl]methylamino]cyclopentyl]phenol Dihydrochloride], the “m,h-LM % at 120 min” value [1] was over 95%.
CN1CCC(Cc2cc(CNC3(c4ccc(F)cc4)CCCC3)c(F)cc2F)CC1 [Compound 16, N-[[2,4-Difluoro-5-[(1-methyl-4-piperidyl)methyl]phenyl]methyl]-1-(4-fluorophenyl)cyclopentanamine Dihydrochloride] showed a half-life at 4.6 μM [1] of over 2 h.
With Fc1ccc(C2(NCc3cc(CC4CCNCC4)ccc3F)CCCC2)cc1 [Compound 25, 1-(4-Fluorophenyl)-N-[[2-fluoro-5-(4-piperidylmethyl)phenyl]methyl]cyclopentanamine Dihydrochloride] the “m,h-LM t1/2” value [1] was over 2 h.
With CN1CCC(Cc2cccc(CNC3(c4ccc(F)cc4O)CCCC3)c2)CC1 [Compound 6, 5-Fluoro-2-[1-[[3-[(1-methyl-4-piperidyl)methyl]phenyl]methylamino]cyclopentyl]phenol Dihydrochloride] the “m,h-LM % at 120 min” value [1] was over 95% and the half-life at 4.6 μM [1] was over 2 h.
With Fc1ccc(C2(NCc3ccc(F)c(CC4CCNCC4)c3)CCCC2)cc1 [Compound 24, 1-(4-Fluorophenyl)-N-[[4-fluoro-3-(4-piperidylmethyl)phenyl]methyl]cyclopentanamine Dihydrochloride] the “increase in fluorescent dots compared with 1e” value ([2]; all the doses tested) was “significantly higher increase”, the “GFP-LC3-positive autophagosomes (fluorescent dots per cell)” value [2] was “dose-dependent accumulation” and the “tumor expression of REV-ERB target genes BMAL1 and PEPCK” value (A375 xenografts; 30 mg/kg ip for 2 days, tumors collected after 48 h, versus control) was “significantly higher expression”. The “average tumor volume (excised tumors)” value (A375 xenografts; [4]) was 307.7 mm^3, the average tumor weight (A375 xenografts; [4]) was 0.365 g and the “effects on body weight” value (A375 xenografts; 30 mg/kg ip, 3/5 d schedule, mice bearing A375 xenografts) was “negligible effects”. The “caspase-activity and cleaved PARP protein levels” value (BT-474 cells) was “dose-dependent induction”, the “m,h-LM t1/2” value [1] was over 2 h and the half-life at 4.6 μM [1] was over 2 h. For the same molecule, the “reduction in body weight” value (Tolerability studies; 69 μmol/kg (31 mg/kg) ip daily) was at most 5%, the “tolerability (body weight, water and food intake)” value (Tolerability studies; 69 μmol/kg (31 mg/kg) ip, 3/5 d schedule, 15-day period) was “well tolerated” and the “signs of arched backs and lethargy” value (Tolerability studies; 138 μmol/kg (62 mg/kg) ip daily) was “did not observe clear signs of arched backs and lethargy”. For the same molecule, the animal body weight (Tolerability studies; 138 μmol/kg (62 mg/kg) ip daily, after 2 days of treatment) was “significantly reduced” and the “reduction in body weight” value (Tolerability studies; 138 μmol/kg (62 mg/kg) ip every other day) was at most 5%.
With CN1CCC(Cc2cc(CNC3(c4ccc(F)cc4)CCCC3)ccc2O)CC1 [Compound 12, 4-[[[1-(4-Fluorophenyl)cyclopentyl]amino]methyl]-2-[(1-methyl-4-piperidyl)methyl]phenol Dihydrochloride] the half-life at 4.6 μM [1] was over 2 h.
For CN1CC2(CC(Cc3cccc(CNC4(c5ccc(F)cc5)CCCC4)c3)C2)C1 [Compound 21, 1-(4-Fluorophenyl)-N-[[3-[(2-methyl-2-azaspiro[3.3]heptan-6-yl)methyl]phenyl]methyl]cyclopentanamine Dihydrochloride], the half-life at 4.6 μM [1] was over 2 h.
COc1cc(F)ccc1C1(NCc2ccc(F)c(CC3CCN(C)CC3)c2)CCCC1 [Compound 22, 1-(4-Fluoro-2-methoxy-phenyl)-N-[[4-fluoro-3-[(1-methyl-4-piperidyl)methyl]phenyl]methyl]cyclopentanamine Dihydrochloride] gave a half-life at 4.6 μM [1] of over 2 h.
In the case of COc1cc(C2(NCc3cccc(CC4CCN(C)CC4)c3)CCCC2)ccc1F [Compound 9, 1-(4-Fluoro-3-methoxy-phenyl)-N-[[3-[(1-methyl-4-piperidyl)methyl]phenyl]methyl]cyclopentanamine Dihydrochloride], the “m,h-LM % at 120 min” value [1] is reported as over 95% and the half-life at 4.6 μM [1] is reported as over 2 h.
CN1CCC(Cc2ccc(F)c(CNC3(c4ccc(F)cc4)CCCC3)c2)CC1 [Compound 14, N-[[2-Fluoro-5-[(1-methyl-4-piperidyl)methyl]phenyl]methyl]-1-(4-fluorophenyl)cyclopentanamine Dihydrochloride] showed a half-life at 4.6 μM [1] of over 2 h.
For CN1CCC(Cc2cc(CNC3(c4ccc(F)cc4)CCCC3)ccc2F)CC1 [Compound 11, N-[[4-Fluoro-3-[(1-methyl-4-piperidyl)methyl]phenyl]methyl]-1-(4-fluorophenyl)cyclopentanamine Dihydrochloride], the half-life at 4.6 μM [1] was over 2 h.
In the case of CCN(CCO)CCCC(C)Nc1ccnc2cc(Cl)ccc12 (stereo not shown) [HCQ, hydroxychloroquine], the “concentrations blocking hERG activity” value [3] is given as “single-digit”.
In the case of CN1CCC(Cc2ccc(O)c(CNC3(c4ccc(F)cc4)CCCC3)c2)CC1 [Compound 15, 2-[[[1-(4-Fluorophenyl)cyclopentyl]amino]methyl]-4-[(1-methyl-4-piperidyl)methyl]phenol Dihydrochloride], the half-life at 4.6 μM [1] is reported as over 2 h.
For CCN(CC)CCCC(C)Nc1ccnc2cc(Cl)ccc12 (stereo not shown) [CQ, Chloroquine], the “efficacy in xenograft models” value (xenograft models) is listed as “completely ineffective” and the “concentrations blocking hERG activity” value [3] is listed as “single-digit”.
In the case of CN1CCN(Cc2cc(CNC3(c4ccccc4F)CCCC3)ccc2O)CC1 [Compound 1a, 4-[[[1-(2-fluorophenyl)cyclopentyl]amino]methyl]-2-[(4-methylpiperazin-1-yl)methyl]phenol], the IC50 (breast cancer BT-474) is given as 30.1 µM.
In the case of CN1CCC(Cc2cccc(CNC3(c4ccc(F)cc4)CCCC3)c2)CC1 [Compound 1e], the “in vitro anticancer activity, times higher than CQ” value (several tumor cell lines) is listed as “up to 50 times”, the IC50 (breast cancer BT-474) is listed as 2.1 µM and the “GFP-LC3-positive autophagosomes (fluorescent dots per cell)” value [2] is listed as “dose-dependent accumulation”. For the same molecule, the “m,h-LM % at 120 min” value [1] was over 95% and the half-life at 4.6 μM [1] was over 2 h.
